Here are results for one compound from ChEMBL document CHEMBL3351637 (Eur J Med Chem, 2014).

A short description of data set [1]: Stability of the compound assessed as compound mean nano particles size diluted with water at 2 mg/ml measured after 3 months at 5 degC by quasi-elastic light scattering method. The following applies: buffer, 2191.5 h. It counts as physicochemical. The essentials: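 Nanoassemblies made by nanoprecipitation in water as 2 mg/mL dispersions, stored at 5°C. Size checked after three months on samples diluted with water, by light scattering.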

Data set [2] can be described thus: Stability in human serum at 37 degC assessed as ratio of HPLC area of peaks corresponding to intact compound at time zero at 2 mg/ml measured after 48 hrs. The following applies: read-out: Stability. Format: ADME, cell-free.
Data set [3] can be described thus: Stability of the compound in water assessed as compound mean nano particles size at 2 mg/ml by quasi-elastic light scattering method. It counts as physicochemical. The following applies: buffer. The procedure, abridged:
(§1)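 Nanoassemblies formed by solvent displacement into water, 10 mM buffers (citrate or acetate pH 4.5, phosphate pH 7.5, borate or carbonate pH 10.2) or 100 mM NaCl, final 2 mg/mL. Mean diameter by quasi-elastic light scattering at 90° and 25°C, on samples diluted 1:20 in water; each value the average of five measurements.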

Data set [4] can be described thus: Stability of the compound in pH 4.5 citrate buffer assessed as compound mean nano particles size at 2 mg/ml by quasi-elastic light scattering method. It counts as physicochemical. The essentials: as §1
Data set [5] in a line: Stability of the compound in pH 4.5 acetate buffer assessed as compound mean nano particles size at 2 mg/ml by quasi-elastic light scattering method. It counts as physicochemical. The procedure, abridged: as §1
The nature of data set [6]: Stability of the compound in pH 7.5 phosphate buffer assessed as compound mean nano particles size at 2 mg/ml by quasi-elastic light scattering method. It counts as physicochemical. The essentials: as §1
Data set [7] in a line: Stability of the compound in pH 10.2 borate buffer assessed as compound mean nano particles size at 2 mg/ml by quasi-elastic light scattering method. Format: physicochemical. The procedure, abridged: as §1
The nature of data set [8]: Stability of the compound in pH 10.2 carbonate buffer assessed as compound mean nano particles size at 2 mg/ml by quasi-elastic light scattering method. Format: physicochemical. The procedure, abridged: as §1
Data set [9] in a line: Stability of the compound in presence of 100 mM NaCl assessed as compound mean nano particles size at 2 mg/ml by quasi-elastic light scattering method. Format: physicochemical. The procedure, abridged: as §1
Data set [10] relates to A549. Briefly: Inhibition of microtubule bundle formation in human A549 cells assessed as cell shrinking at 200 ug/mL incubated for 1 hr by alpha-tubulin staining based fluorescence microscopy. The essentials: (§2)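 A549 cells seeded on glass coverslips at 50000 cells/ml, grown 24 h, then exposed 1 h to 200 µg/ml conjugate or parent drug. Fixed and permeabilized in methanol at -20°C for 6 min, blocked in PBS + 5% BSA, stained with anti-α-tubulin (1:500, 1 h, 37°C), Alexa568 secondary and DAPI nuclei, then imaged by fluorescence microscopy at 63x.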

In data set [11] the test system is A549. In words: Inhibition of microtubule bundle formation in human A549 cells assessed as cell detachment at 200 ug/mL incubated for 1 hr by alpha-tubulin staining based fluorescence microscopy. The essentials: as §2
Data set [12] has as its system A549. Briefly: Binding affinity to microtubule in human A549 cells at 200 ug/mL incubated for 1 hr by alpha-tubulin staining based fluorescence microscopy. It counts as cell-based. The procedure, abridged: as §2
Data set [13] has as its system MCF7. Briefly: Cytotoxicity against human MCF7 cells after 48 hrs by SRB assay. It counts as functional, cell-based. Conditions: MCF7, 48 h. The procedure, abridged:
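Nanoassemblies diluted in culture medium and added at various concentrations for 48 h at 37°C/5% CO₂. Survival % vs untreated control; run thrice in triplicate; IC50 from dose–effect curves.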

The subject of data set [14] is MCF7. In words: Cytotoxicity against human MCF7 cells in presence of 10 mM DTT after 48 hrs by SRB assay. It counts as functional, cell-based. The following applies: MCF7, 48 h.
In data set [15] the test system is A549. In words: Cytotoxicity against human A549 cells after 48 hrs by SRB assay. Conditions: A549, 48 h. Format: functional, cell-based.

pIC50: −log10 of the molar value. Activity calls are given as the source filed them. No cut-off for these calls is given here.

For `CC(=O)O[C@H]1C(=O)[C@@]2(C)[C@H]([C@H](OC(=O)c3ccccc3)[C@]3(O)C[C@H](OC(=O)[C@H](OC(=O)CCCSSCCCC(=O)OCCC/C(C)=C/CC/C(C)=C/CC/C=C(\C)CC/C=C(\C)CCC=C(C)C)[C@@H](NC(=O)c4ccccc4)c4ccccc4)C(C)=C1C3(C)C)[C@]1(OC(C)=O)CO[C@@H]1C[C@@H]2O`, the Stability in [1] is 106.5 nm; in data set [3] it was 100.8 nm; in data set [4], 462.4 nm; in data set [5] it was greater than 2 um; in data set [6] it was 162.4 nm; in [7], 181.7 nm. Further, the values for the Stability in [8] and in data set [9] were 723.3 nm and greater than 2 um, respectively. The remaining at 48 h, 2 mg/ml in [2] worked out at 93%. The inhibition entry in the data set on A549 [10] and in the data set on A549 [11] was “Active” in each case. Also, the outcome in the data set on A549 [12] was Active. Further, the pIC50 with MCF7 [13] was 7.22; with MCF7 [14], 8.52; in the data set with A549 [15], 6.31.
